An excerpt weighted towards active compounds, which were near 2.2% of everything screened.
Jurkat NFkB inh = inhibitors of the PMA/ionomycin-induced NF-kB reporter in Jurkat cells; PMA/ionomycin-induced NF-kB luciferase reporter, luminescence; AID 435003; hit rate 0.53% among 330,000; inhibition, % at 4 µM; in the data active means inhibition above about 50%
miR-122 sensor = miR-122 inhibition in Huh7 cells; activation (reporter increase), % at 12.5 µM; Huh7 miR-122 Renilla luciferase sensor, 48 h; neutral wells = 0, positive control = 100; AID 602342; hit rate 0.3% among 340,000;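 active means mean replicate activation score at least 90 and every replicate individually at or above 90; inconclusive means only one of the two criteria met; inactive means neither criterion met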;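 further: higher luciferase means less miR-122 activity so hits act as miR-122 inhibitors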
NR2E3 ag-1 = agonists of human NR2E3 nuclear receptor | Q9Y5X4 | CHO-S Gal4-NCOR/VP16-NR2E3 two-hybrid, luciferase | inhibition of corepressor binding, % at 3.98 µM | hit rate 0.35% among 360,000 | AID 602229;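 active means inhibition above the mean of all tested compounds plus 3 SD, cut at about 70% in these data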;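 further: 0% = DMSO with NR2E3 transfected cells and 100% = cells lacking NR2E3 construct; higher means lower luciferase signal from less NR2E3 corepressor binding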
Target sequence (Q9Y5X4 whole entry, looked up, the tested form may be a part): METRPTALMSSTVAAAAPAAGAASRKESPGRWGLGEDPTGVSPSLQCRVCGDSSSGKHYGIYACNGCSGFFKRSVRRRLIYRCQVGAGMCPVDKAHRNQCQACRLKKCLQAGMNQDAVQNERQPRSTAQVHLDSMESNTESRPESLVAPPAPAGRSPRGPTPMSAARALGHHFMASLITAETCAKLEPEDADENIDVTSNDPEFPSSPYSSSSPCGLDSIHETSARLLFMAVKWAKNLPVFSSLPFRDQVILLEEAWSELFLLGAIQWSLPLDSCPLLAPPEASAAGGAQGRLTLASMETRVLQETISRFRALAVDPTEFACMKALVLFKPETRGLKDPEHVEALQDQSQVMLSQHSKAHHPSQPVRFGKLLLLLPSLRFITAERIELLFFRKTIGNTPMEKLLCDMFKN
697 NFkB inh = lowers PMA/ionomycin-induced NF-kB signal in 697 B cells; hit rate 0.33% among 330,000; inhibition, % at 4 µM; 697 B-cell NF-kB luciferase reporter, 16 h; AID 435022; in the data active means inhibition above about 35%
NR2E3 ag-2 = agonists of human nuclear receptor NR2E3; hit rate 0.12% among 320,000; Q9Y5X4; GST-NR2E3/biotin-RetCOR TR-FRET, 1536-well; AID 2300; inhibition of corepressor binding, % at 4.78 µM;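 active means percent inhibition above the cutoff of mean plus 3 SD of all tested compounds, set per screening campaign, cut at about 20% in these data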;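 further: 0% = DMSO wells and 100% = biotin wells as full block of FRET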
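System: GST-tagged NR2E3 plus biotinylated RetCOR corepressor; Buffer or medium: pH 7.5 Tris-based buffer; Probe or stimulus: RetCOR corepressor, biotinylated, 7 nM; Doses: compound at 4.8 µM, single dose; Schedule: 5 h incubation at 4 °C; Technique: time-resolved FRET; Evaluation: percent inhibition of TR-FRET ratio; Replication: one well per compound, singlicate testing.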
FGF22 binding = FGF22 (human) thermal shift binding. recombinant FGF22 thermal shift, SYPRO orange fluorescence; percent of sucrose octasulfate shift, DMSO zero. Q9HCT0. AID 651658. hit rate 1.5% among 340,000. activity (Tm shift, normalised), % at 9.99 µM;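 active means mean Tm shift, scaled 0 neutral to 100 positive control, at about 1.3% or above, every replicate too, limit read from the data; inconclusive means no clear call, values can overlap the other calls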
Target sequence (Q9HCT0 whole entry, looked up): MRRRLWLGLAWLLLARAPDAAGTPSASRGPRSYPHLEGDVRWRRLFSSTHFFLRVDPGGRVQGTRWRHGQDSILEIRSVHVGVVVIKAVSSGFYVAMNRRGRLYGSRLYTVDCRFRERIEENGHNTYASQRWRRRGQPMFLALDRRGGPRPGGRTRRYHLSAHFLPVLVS
Jurkat NFkB conf = inhibitors of the PMA/ionomycin-induced NF-kB reporter in Jurkat cells, retest. shares compounds with Jurkat NFkB inh. Jurkat NF-kB luciferase, 16 h. inhibition, % at 4 µM. hit rate 27% among 2,700. AID 435020;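 active means inhibition reaching about 45% at 4 µM in either replicate, limit read from the data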;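 further: plate controls were PMA/ionomycin stimulated DMSO wells for no effect and unstimulated DMSO wells for full effect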
697 NFkB conf = lowers PMA/ionomycin-induced NF-kB signal in 697 B cells | shares compounds with 697 NFkB inh | 697 B-cell NF-kB luciferase, 16 h | inhibition, % at 4 µM | hit rate 35% among 2,000; in the data active means inhibition mostly above about 28%, no sharp cut-off; inactive means mostly below about 22%
NR2E3 ag conf = NR2E3 agonism confirmed in two-hybrid assay. shares compounds with NR2E3 ag-1. CHO-S mammalian two-hybrid NR2E3-NCOR, luciferase luminescence. inhibition, % at 3.98 µM. hit rate 51% among 2,300. AID 624378;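 active means average inhibition above a cutoff equal to the mean inhibition of all tested compounds plus one SD, cut at about 70% in these data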;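 further: 0% = DMSO in NR2E3 cells and 100% = DMSO in cells lacking NR2E3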
GAL4-VP16 luc = GAL4-VP16 reporter inhibition in NR2E3 agonist counterscreen; shares compounds with NR2E3 ag-1; CHO-S GAL4-VP16 luciferase reporter, luminescence; inhibition, % at 3.98 µM; hit rate 29% among 2,300; AID 624379;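 active means mean inhibition above a cutoff equal to the average over all tested compounds plus one standard deviation, cut at about 70% in these data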;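 further: luciferase from a UAS reporter driven by GAL4-VP16 transactivation; 0% = DMSO with VP16-transfected cells and 100% = DMSO with cells lacking VP16; higher means less reporter light so more repression of VP16 activity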
* marks the source's active call; other numbers are inactive results; i = inactive; ? = inconclusive; . = no result shown; [ ] = dose if it differs, or a comment.

SMILES | Jurkat NFkB inh | miR-122 sensor | NR2E3 ag-1 | 697 NFkB inh | NR2E3 ag-2 | FGF22 binding | Jurkat NFkB conf | 697 NFkB conf | others
NC(=O)c1c(Br)n(C2OC(CO)C(O)C2O)c2ncnc(N)c12 (stereo not drawn) | . | 2 | -12 | . | . | 0 | . | .
COC(=O)[C@H]1N[C@H]2c3ccc(C4=CCCC4)c(=O)n3C[C@H]2[C@@H]1CO | . | . | . | . | . | 0 | . | .
COC1C(O)C(C)OC(OC2CCC3(C)C(CCC4C3C(O)CC3(C)C(C5=CC(=O)OC5)CCC43O)C2)C1O (stereo not drawn) | . | 7 | 3 | . | . | 0 | . | .
C[C@H](CO)N1C[C@H](C)[C@H](CN(C)C(=O)Oc2ccccc2)OCc2ccccc2-c2c(n(C)c3ccccc23)C1=O | . | . | . | . | . | 0 | . | .
Cc1ccccc1-c1ccc([C@H]2[C@@H](CO)N3CCCCN(C(=O)Cc4ccccn4)C[C@@H]23)cc1 | . | 27[16.7 µM] | . | . | . | 0 | . | .
O=C(Cc1ccncc1)N1CCCCN2[C@@H](CO)[C@@H](c3ccc(C#CC4(O)CCCC4)cc3)[C@@H]2C1 | . | 5[16.7 µM] | . | . | . | 0 | . | .
NC(=O)c1cn(C2OC(CO)C(O)C2O)c2ncnc(N)c12 (stereo not drawn) | 100* | -13 | 101* | 104* | -1 | 0 | 97* | 106* | NR2E3 ag conf=99*;GAL4-VP16 luc=99*
CC(=O)O[C@H]1[C@H]2O[C@]23[C@@H]2CC[C@]4(O)C[C@@H](O)CC[C@]4(C)C2CC[C@]3(C)[C@H]1c1ccc(=O)oc1 (stereo partly drawn) | 96* | . | 8 | 71* | -2 | . | 91* | 85*
C[C@H]1CCC/C=C/C2C[C@H](O)CC2[C@H](O)/C=C/C(=O)O1 (stereo partly drawn) | 98* | -17 | 96* | 71* | 0 | . | -25 | 81*
CNC(=O)Oc1cccc(-c2cn3cc(Cl)ccc3n2)c1 | -87 | . | -139 | -293 | -1 | . | . | -222
COC(=O)[C@H]1[C@H](CO)[C@H]2Cn3c(ccc(-c4ccccc4F)c3=O)[C@@H]1N2Cc1ccncc1 | . | 0[16.7 µM] | . | . | . | 0 | . | .
C=C1C(=O)O[C@H]2C[C@@H](C)[C@@H]3C=CC(=O)[C@@]3(C)C[C@H]12 | 88* | . | . | -341 | -5 | 0 | 63* | -235
COC(=O)[C@H]1[C@H](CO)[C@H]2Cn3c(ccc(C4=CCCCC4)c3=O)[C@@H]1N2CC1CC1 | . | . | . | . | . | 0 | . | .
C[C@]12CC[C@H](O)C[C@H]1CC[C@@H]1[C@@H]2C[C@@H](O)[C@]2(C)[C@@H](C3=CC(=O)OC3)CC[C@]12O | 98* | 21 | -17 | -272 | 4 | 0 | 74* | -331
COC(=O)[C@H]1[C@H](CO)[C@H]2Cn3c(ccc(-c4ccccc4)c3=O)[C@@H]1N2CCc1ccccc1 | . | -2[16.7 µM] | . | . | . | 0 | . | .
C[C@@H]1O[C@@H](O[C@H]2C[C@@H](O)[C@]3(CO)[C@@H]4C(CC[C@]3(O)C2)[C@@]2(O)CC[C@H](C3COC(=O)C3)[C@@]2(C)C[C@H]4O)[C@H](O)[C@H](O)[C@H]1O (stereo partly drawn) | 95* | 24 | 0 | i | 4 | 0 | 67* | i
O=C1NC(=O)N(c2ccccc2)C(=O)/C1=C/c1ccc2c(c1)Cc1ccccc1-2 | -25 | . | . | -6 | -1 | . | . | .
CNC(=O)Oc1ccc(-c2cn3cc(C)ccc3n2)cc1 | -22 | . | -91 | -115 | -3 | 0 | . | .
O=C1C(=O)c2cccc3cccc1c23 | 4 | . | 2 | 20 | 0 | 0 | . | .
CC1CCC/C=C/C2CC(O)CC2C(O)/C=C/C(=O)O1 (stereo not drawn) | 97* | -23 | 83* | 69* | 2 | . | -22 | 80* | NR2E3 ag conf=99*;GAL4-VP16 luc=56
O=c1[nH]c(O)c(/C=C2/C=CC(c3cc(Cl)ccc3Cl)=N2)c(=O)[nH]1 | 17 | -5 | -14 | 36* | 1 | 0 | . | 7
N#Cc1cccc(-c2ccc([C@@H]3[C@@H](CO)N4CCCCN(C(=O)Cc5ccccc5)C[C@@H]34)cc2)c1 | . | -12[16.7 µM] | . | . | . | 0 | . | .
C=C1C(=O)O[C@@H]2C[C@@H](C)[C@@H]3C=CC(=O)[C@@]3(C)[C@@H](OC(=O)CC(=O)O[C@H]3[C@@H]4C(=C)C(=O)O[C@@H]4C[C@@H](C)[C@@H]4C=CC(=O)[C@]43C)[C@H]12 | 93* | . | 96* | 104* | 2 | 0 | 100* | 101* | NR2E3 ag conf=101*;GAL4-VP16 luc=97*
CN(C)c1cccc2c(C#N)ccc(N(C)C)c12 | 16 | -3 | -5 | 39* | -4 | . | . | -13
C/C(=N\N1CCCCCC1)c1c(O)n(-c2ccc(Cl)cc2)c(=O)[nH]c1=O | 6 | -1 | 12 | -14 | 2 | 0 | . | .
SMILES | Jurkat NFkB inh | miR-122 sensor | NR2E3 ag-1 | 697 NFkB inh | NR2E3 ag-2 | FGF22 binding | Jurkat NFkB conf | 697 NFkB conf | others
C=C1C(=O)OC2C1CCC(C)C1(O)C=CC(=O)C21C (stereo not drawn) | . | ? | 33 | . | . | 0 | . | .
O=C1NC(=O)C(CCc2ccncc2)(Cc2cccc(Cl)c2Cl)C(=O)N1c1ccc(Br)cc1 (stereo not drawn) | 36 | 491* | -41 | -46 | 0 | . | . | .
CC(=O)OC(C)(C)/C=C/C(=O)[C@](C)(O)C1[C@H](O)C[C@@]2(C)C3CC=C4C(C[C@H](O)C(=O)C4(C)C)[C@]3(C)C(=O)C[C@]12C (stereo partly drawn) | 92* | . | 66 | 56* | . | . | 62* | 71*
O=C(Cc1ccccn1)N1CCCCN2[C@@H](CO)[C@H](c3ccc(-c4ccccc4)cc3)[C@@H]2C1 | . | -3[16.7 µM] | . | . | . | 0 | . | .
C=C1C(=O)O[C@@H]2C[C@@H](C)[C@@H]3C4OC4C(=O)[C@@]3(C)[C@@H](O)[C@H]12 (stereo partly drawn) | 58* | -19 | 77* | i | -4 | 0 | 23 | -448 | NR2E3 ag conf=-11;GAL4-VP16 luc=2
CC(C)c1oc(=O)cc2c1[C@@H](O)[C@H]1OC(=O)[C@@]3(C)C[C@@H](O)[C@@H](O)[C@@]2(C)C13 (stereo partly drawn) | 90* | . | 33 | -265 | 0 | 0 | 90* | -99

Assay outcomes from PubChem BioAssay.
